≈ marks a conversion by molar mass, not a printed value.
Columns and labels:
[1] = AUC (0 to t) in female rat at 5 mg/kg, iv; format: ADME, organism-based; design: dose 5 mg/kg, route intravenous; conditions: plasma
How it was run: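 Rat PK by gender, with single oral doses of 5, 15 and 45 mg/kg and an iv dose of 5 mg/kg. Tmax, Cmax, T1/2 and AUC0−t were reported per gender.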

[2] = Half life in po dosed rat; format: ADME, organism-based; conditions: in vivo
[3] = tested on: Staphylococcus aureus; experiment: Antibacterial activity against methicillin-sensitive Staphylococcus aureus ATCC 29213 in po dosed mouse thigh infection model; format: functional, organism-based; conditions: Thigh muscle
How it was run: (§1)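 Mouse thigh infection with S. aureus ATCC29213 (MSSA), 10 animals per dosing group. Oral doses were 5, 10, 20, 40 and 80 mg/kg. The read-out was log CFU per thigh after treatment, and the reduction (ΔLogCFU/thigh) was reported.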

[4] = tested on: Staphylococcus aureus; experiment: Antibacterial activity against methicillin-sensitive Staphylococcus aureus ATCC 29213 in mouse thigh infection model assessed as reduction of log10 CFU per thigh at 5 mg/kg, po; format: functional; how it was run: as §1
[5] = Tmax in human at 800 mg, po administered as single dose with meal measured on day 15; format: ADME, organism-based; conditions: in vivo
How it was run: (§2)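 Randomized, double-blind, placebo-controlled multiple-dose study in 32 healthy subjects, half male and half female. Dosing was 600 or 800 mg orally with a meal, 28 doses over 15 days. A single dose was given on days 1 and 15 for full PK, with Q12h (BID) dosing on days 2−14.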

[6] = tested on: Streptococcus pneumoniae; experiment: Antibacterial activity against penicillin-sensitive Streptococcus pneumoniae isolate 0806; format: functional
[7] = Cmax in fasted human at 900 mg, po administered as single dose; format: ADME, organism-based; design: dose 900 mg, route oral; conditions: in vivo
How it was run: (§3)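 Healthy volunteers (12; six of each sex) in a three-period Latin-square crossover. Each received single oral doses of 300, 600 and 900 mg under fasting conditions, with a 1-week washout between doses. Parameters from a noncompartmental model.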

[8] = tested on: Staphylococcus aureus; experiment: Antibacterial activity against methicillin-resistant Staphylococcus aureus isolate 0612 in po dosed mouse systemic infection model; format: functional; conditions: isolate 0612, po
[9] = Half life in female rat at 15 mg/kg, po; format: ADME, organism-based; design: dose 15 mg/kg, route oral; conditions: in vivo
[10] = molecular target: Cytochrome P450 2C19 (Homo sapiens, UniProt P33261); experiment: Inhibition of CYP2C19 (unknown origin) at 1 to 200 uM; format: ADME
Sequence of Cytochrome P450 2C19 (P33261 whole entry): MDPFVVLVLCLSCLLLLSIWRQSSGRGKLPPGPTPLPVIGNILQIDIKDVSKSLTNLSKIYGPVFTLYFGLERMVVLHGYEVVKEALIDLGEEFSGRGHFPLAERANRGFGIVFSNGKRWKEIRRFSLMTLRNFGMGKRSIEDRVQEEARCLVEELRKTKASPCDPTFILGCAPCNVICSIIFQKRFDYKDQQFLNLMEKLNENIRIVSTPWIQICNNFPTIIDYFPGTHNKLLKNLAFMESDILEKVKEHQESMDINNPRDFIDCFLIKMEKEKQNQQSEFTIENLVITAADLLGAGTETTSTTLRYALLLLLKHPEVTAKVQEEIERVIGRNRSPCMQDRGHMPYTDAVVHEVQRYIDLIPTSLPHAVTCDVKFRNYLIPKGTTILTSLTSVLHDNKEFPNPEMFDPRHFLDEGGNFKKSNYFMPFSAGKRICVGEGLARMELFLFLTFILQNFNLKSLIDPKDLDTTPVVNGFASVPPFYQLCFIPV

[11] = Toxicity in po dosed rat administered as bid for 4 weeks; format: organism-based; conditions: in vivo
[12] = tested on: Staphylococcus epidermidis; experiment: Antibacterial activity against methicillin-resistant Staphylococcus epidermidis; format: functional
[13] = tested on: Staphylococcus aureus; experiment: Antibacterial activity against methicillin-sensitive Staphylococcus aureus ATCC 29213 in mouse thigh infection model assessed as reduction of log10 CFU per thigh at 10 mg/kg, po; format: functional; how it was run: as §1
[14] = Tmax in human at 600 mg, po administered as single dose with meal measured on day 15; format: ADME, organism-based; conditions: in vivo; how it was run: as §2
[15] = Elimination half life in fasted human at 600 mg, po administered as single dose; format: ADME, organism-based; conditions: in vivo, read-out: beta t1/2 (converted); how it was run: as §3
[16] = tested on: Homo sapiens; experiment: Toxicity in human assessed as change in neutrophil count at 600 to 800 mg, po administered as single dose with meal on day 1 and day 15 followed by bid with meal on day 2 to day 14 measured during compound treatment; format: organism-based; conditions: in vivo
[17] = Clastogenicity in CHL cells assessed as induction of structural chromosomal aberration at 25 to 200 ug/mL measured over 24 hrs in presence of metabolic activation; format: toxicity, cell-based, Cricetulus griseus; conditions: chinese hamster
How it was run: (§4)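 Chinese hamster lung cells scored for structural chromosome aberrations with or without metabolic activation. Exposure was 50–400 μg/mL over 6 h, or 25–200 μg/mL over 24 h.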

[18] = Elimination half life in fasted human at 900 mg, po administered as single dose; format: ADME, organism-based; conditions: in vivo, read-out: beta t1/2 (converted); how it was run: as §3
[19] = tested on: Staphylococcus aureus; experiment: Antibacterial activity against methicillin-resistant Staphylococcus aureus; format: functional
[20] = Half life in male rat at 45 mg/kg, po; format: ADME, organism-based; design: dose 45 mg/kg, route oral; conditions: in vivo
[21] = Clastogenicity in CHL cells assessed as induction of structural chromosomal aberration at 50 to 400 ug/mL measured over 6 hrs in absence of metabolic activation; format: toxicity, cell-based, Cricetulus griseus; conditions: chinese hamster; how it was run: as §4
[22] = Cmax in male rat at 45 mg/kg, po; format: ADME, organism-based; design: dose 45 mg/kg, route oral; conditions: in vivo
[23] = Tmax in female rat at 45 mg/kg, po; format: ADME, organism-based; design: dose 45 mg/kg, route oral; conditions: in vivo
How it was run: (§5)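 Male and female rats received single oral doses of 5, 15 or 45 mg/kg, with 5 mg/kg iv as a reference arm. Tmax was read from the plasma concentration–time profile for each gender.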

[24] = tested on: Staphylococcus aureus; experiment: Potency index, ratio of linezolid MIC90 to compound MIC90 for methicillin-resistant Staphylococcus aureus; format: functional
[25] = tested on: Staphylococcus aureus; experiment: Antibacterial activity against methicillin-sensitive Staphylococcus aureus isolate 15; format: functional
[26] = tested on: Staphylococcus aureus; experiment: Antibacterial activity against Staphylococcus aureus measured after 3 serial passages; format: functional
[27] = tested on: Rattus norvegicus; experiment: Toxicity in female rat assessed as effect on neutrophil count at 200 to 300 mg/kg/day, po bid administered for 4 weeks (reference value: 22.4%); format: organism-based; design: route oral; conditions: in vivo, 672 h
[28] = tested on: Staphylococcus aureus; experiment: Antibacterial activity against Staphylococcus aureus assessed as time required for growth inhibition; format: functional
[29] = tested on: Streptococcus sanguinis; experiment: Antibacterial activity against Streptococcus sanguinis; format: functional
[30] = Cmax in human at 800 mg, po administered as single dose with meal measured on day 15; format: ADME, organism-based; design: dose 800 mg, route oral; conditions: in vivo
How it was run: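 Randomized, double-blind, placebo-controlled multiple-dose study in 32 healthy subjects, half male and half female. Each dose was taken with a meal, at 600 or 800 mg, 28 doses over 15 days. A single dose on days 1 and 15 gave full PK; BID (Q12h) dosing ran on days 2–14.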

[31] = AUC (0 to infinity) in human at 900 mg, po administered as single dose at 30 mins post fat meal; format: ADME, organism-based; design: dose 900 mg, time infinity, route oral; conditions: plasma
How it was run: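 Crossover study in 12 subjects (6 of each gender). Each received a single oral 900 mg dose either fasting or 30 min after a fat-containing meal, and AUC0−inf was determined.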

[32] = Tmax in male rat at 5 mg/kg, po; format: ADME, organism-based; design: dose 5 mg/kg, route oral; conditions: in vivo; how it was run: as §5
[33] = tested on: Rattus norvegicus; experiment: Toxicity in female rat assessed as effect on RBC count at 100 mg/kg/day, po bid administered for 4 weeks (reference value: 7.28 x 10^12/L); format: organism-based; design: route oral; conditions: in vivo, 672 h
[34] = tested on: Staphylococcus aureus; experiment: Antibacterial activity against methicillin-resistant Staphylococcus aureus by agar dilution method; format: functional
How it was run: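 MIC determined by agar dilution across S. aureus/MRSA isolates; MIC90 is the concentration inhibiting 90% of strains tested.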

[35] = Tmax in male rat at 15 mg/kg, po; format: ADME, organism-based; design: dose 15 mg/kg, route oral; conditions: in vivo; how it was run: as §5
[36] = molecular target: Cytochrome P450 2D6 (Homo sapiens, UniProt P10635); experiment: Inhibition of CYP2D6 (unknown origin) at 1 to 200 uM; format: ADME
Sequence of Cytochrome P450 2D6 (P10635 whole entry): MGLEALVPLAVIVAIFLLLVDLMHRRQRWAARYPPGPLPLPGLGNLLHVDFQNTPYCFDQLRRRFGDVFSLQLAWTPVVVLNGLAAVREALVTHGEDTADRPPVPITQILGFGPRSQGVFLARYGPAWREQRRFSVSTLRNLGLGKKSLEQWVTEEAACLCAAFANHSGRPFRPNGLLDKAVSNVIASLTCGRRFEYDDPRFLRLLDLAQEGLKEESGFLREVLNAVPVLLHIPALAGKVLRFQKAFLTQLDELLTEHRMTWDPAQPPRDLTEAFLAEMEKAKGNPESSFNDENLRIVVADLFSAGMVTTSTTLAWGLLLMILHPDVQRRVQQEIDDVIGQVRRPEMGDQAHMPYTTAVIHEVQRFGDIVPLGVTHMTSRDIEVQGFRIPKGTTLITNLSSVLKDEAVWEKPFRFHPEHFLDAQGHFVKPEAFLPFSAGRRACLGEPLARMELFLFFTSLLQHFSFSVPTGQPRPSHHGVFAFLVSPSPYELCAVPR

[37] = Clastogenicity in CHL cells assessed as induction of structural chromosomal aberration at 50 to 400 ug/mL measured over 6 hrs in presence of metabolic activation; format: toxicity, cell-based, Cricetulus griseus; conditions: chinese hamster; how it was run: as §4
[38] = tested on: Staphylococcus aureus; experiment: Antibacterial activity against methicillin-sensitive Staphylococcus aureus ATCC 29213 in po dosed mouse systemic infection model; format: functional; conditions: ATCC 29213, po
[39] = tested on: Rattus norvegicus; experiment: Toxicity in rat assessed as rate of body weight gain at 100 mg/kg, po bid measured over 4 weeks of test period; format: organism-based; design: dose 100 mg/kg, route oral; conditions: in vivo, 672 h
[40] = molecular target: Cytochrome P450 3A4 (Homo sapiens, UniProt P08684); experiment: Inhibition of CYP3A4 (unknown origin) at 1 to 200 uM; format: ADME
Sequence of Cytochrome P450 3A4 (P08684 whole entry): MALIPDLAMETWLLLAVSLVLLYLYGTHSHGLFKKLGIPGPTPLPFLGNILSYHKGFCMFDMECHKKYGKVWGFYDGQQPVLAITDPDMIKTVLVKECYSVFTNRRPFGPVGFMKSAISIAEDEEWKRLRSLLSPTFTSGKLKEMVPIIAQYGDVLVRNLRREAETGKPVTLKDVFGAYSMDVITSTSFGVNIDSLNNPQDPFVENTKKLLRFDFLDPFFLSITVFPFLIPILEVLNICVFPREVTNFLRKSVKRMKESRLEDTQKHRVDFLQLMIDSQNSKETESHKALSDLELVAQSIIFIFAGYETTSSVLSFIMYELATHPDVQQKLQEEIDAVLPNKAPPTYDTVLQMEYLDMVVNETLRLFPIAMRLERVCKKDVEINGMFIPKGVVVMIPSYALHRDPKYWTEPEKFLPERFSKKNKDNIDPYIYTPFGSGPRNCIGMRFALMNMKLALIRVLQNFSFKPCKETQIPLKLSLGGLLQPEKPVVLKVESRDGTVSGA

## O=C1C=CN(c2c(F)cc(N3C[C@H](CNc4ccon4)OC3=O)c(F)c2F)CC1 [CONTEZOLID]
[1]
  AUC(0-t): 25.2 µg·h/mL
[2]
  half-life: 1.5 h
[3]
  Activity: Dose-dependent effect
[4]
  deltalog10CFU: 0.95
[5]
  Tmax: 0.57 h
[6]
  MIC: 2 mg/L (≈ 4.9 µM)
[7]
  Cmax: 15.2 µg/mL
[8]
  ED50: 7.2 mg/kg
[9]
  half-life: 1.47 h
[10]
  inhibition (INH): Not Active
[11]
  NOAEL at 672 h: 100 mg/kg/day
[12]
  MIC50: 0.25 mg/L (≈ 0.612 µM)
  MIC90: 0.5 mg/L (≈ 1.22 µM)
[13]
  deltalog10CFU: 3.29
[14]
  Tmax: 0.6 h
[15]
  half-life: 3.31 h
[16]
  Activity: Non-toxic
[17]
  Activity: Non-toxic
[18]
  half-life: 4.9 h
[19]
  MIC90: 0.5 mg/L (≈ 1.22 µM)
[20]
  half-life: 1.07 h
[21]
  Activity: Non-toxic
[22]
  Cmax: 27.8 µg/mL
[23]
  Tmax: 1.67 h
[24]
  Ratio: 2
[25]
  MIC: 2 mg/L (≈ 4.9 µM)
[26]
  MIC: 2 mg/L (≈ 4.9 µM)
[27]
  Activity: 26.4%
[28]
  Time: 1.6 h
[29]
  MIC: 0.25 mg/L (≈ 0.612 µM)
[30]
  Cmax: 26.4 µg/mL
[31]
  AUC(0-inf): 141 µg·h/mL
[32]
  Tmax: 0.5 h
[33]
  Activity: 6.67 ×10¹² /L
[34]
  MIC50: 0.5 mg/L (≈ 1.22 µM)
  MIC90: 0.5 mg/L (≈ 1.22 µM)
[35]
  Tmax: 1 h
[36]
  inhibition (INH): Not Active
[37]
  Activity: Non-toxic
[38]
  ED50: 8 mg/kg
[39]
  Activity: Non-toxic
[40]
  inhibition (INH): Not Active

— ChEMBL document CHEMBL3286113, “New potent antibacterial oxazolidinone (MRX-I) with an improved class safety profile” (J Med Chem, 2014)
